TRPN1 ag = agonists of zebrafish TRPN1 channel; HEK293 zebrafish TRPN1-YFP, Fluo-8 calcium fluorescence; 100% = response to 87 µM carbachol; activation, % at 3 µM; 220,000 tested, 0.18% active;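 active = activation above its plate's cutoff, the mean activation of test wells on that plate plus 3 SD, cut at about 19% in these data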;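 also: 0% = DMSO alone and 100% = 87 µM carbachol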
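Control set: carbachol 87 µM as high control, DMSO as low control; system: HEK293 stable line with zebrafish TRPN1-YFP; read-out: % activation versus carbachol response; detection: intracellular calcium fluorescence with Fluo-8; doses: single test compound dose, 3 µM nominal, 0.3% DMSO; schedule: dye 1 h 37 °C plus 30 min RT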
TRPML3 agonist = agonists of human TRPML3 channel; HEK293 TRPML3-YFP, Fluo-8 calcium fluorescence; 100% = the carbachol control signal; activation, % at 3 µM; 220,000 tested, 0.29% active;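 active = activation above its plate's cutoff, the mean activation of the plate's test wells plus 3 SD, cut at about 12% in these data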;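 also: 0% = DMSO only wells and 100% = carbachol wells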
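Material: HEK293 cells stably carrying human TRPML3-YFP; compound dosing: single dose, 3 µM final nominal compound, 0.3% DMSO final; incubation: 1-h 37 °C dye load, 5-s basal, 120-s post-compound reads; technique: Fluo-8 intracellular calcium fluorescence, excitation 470-495 nm, emission 515-575 nm; read-out basis: percent activation from peak-to-basal fluorescence ratio, scaled between DMSO and carbachol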
OXTR potentiator = potentiators of human oxytocin receptor; CHO-OTR cells, Fluo-8 calcium fluorescence, potentiator mode; 0% = oxytocin EC15, 100% = EC100; activation, % at 3 µM; 320,000 tested, 0.061% active;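 active = activation above that plate's cutoff, the mean activation of tested compounds plus 3 SD, cut at about 6.6% in these data, passing the limit was not always enough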;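 also: 100% uses oxytocin at 75 nM as the full agonist control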
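test system = CHO-OTR cells, human receptor | compound = single-point 3.0 µM | schedule = 6 min compound pre-incubation at room temperature, 100 s kinetic read | signal = Fluo-8 no-wash calcium dye fluorescence, excitation 470-495 nm, emission 515-575 nm | repeats = single well per compound, singlicate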
OXTR ag = agonists of human oxytocin receptor. CHO-OTR cells, Fluo-8 calcium fluorescence; normalized: DMSO 0%, oxytocin 100%. activation, % at 3 µM. 320,000 tested, 0.32% active. AID 2435;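 active = activation above the mean of all tested compounds plus 3 SD, cutoff set per screening run, cut at about 20% in these data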;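 also: peak over basal fluorescence ratio from a 100 s FLIPR kinetic read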
V1R ag counter = activates human V1a receptor in oxytocin agonist counter-screen. P37288. CHO-V1R cells, Fluo-8 calcium fluorescence, agonist mode; 0% DMSO, 100% 3 nM vasopressin. activation, % at 3 µM. 320,000 tested, 0.25% active;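 active = activation above the mean activation of all tested compounds plus 3 SD, per screening run, cut at about 20% in these data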;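 also: signal is peak over basal fluorescence ratio across a 100 second FLIPR read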
Target sequence (P37288 whole entry, looked up): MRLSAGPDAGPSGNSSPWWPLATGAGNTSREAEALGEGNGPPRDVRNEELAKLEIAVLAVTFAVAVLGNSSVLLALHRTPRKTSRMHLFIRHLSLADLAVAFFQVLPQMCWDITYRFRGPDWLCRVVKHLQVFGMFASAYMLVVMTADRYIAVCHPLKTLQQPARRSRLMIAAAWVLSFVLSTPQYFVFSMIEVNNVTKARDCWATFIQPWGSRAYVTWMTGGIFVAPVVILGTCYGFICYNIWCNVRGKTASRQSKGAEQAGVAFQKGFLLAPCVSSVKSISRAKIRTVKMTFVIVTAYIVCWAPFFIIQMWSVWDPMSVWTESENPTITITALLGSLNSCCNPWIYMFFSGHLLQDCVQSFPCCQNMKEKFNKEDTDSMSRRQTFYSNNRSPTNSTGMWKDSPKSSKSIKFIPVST
CRFBP-R2 agonist = CRF-BP/CRF-R2 complex agonism; HEK293 CRF-R2/CRF-BP, calcium dye fluorescence (FLIPR); percent of saturating CRF peptide response; activation, % at 13.2 µM; 350,000 tested, 0.46% active; AID 588473;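 active = activation of at least 50%, plus an integration ratio under a set limit after plate pattern correction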;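 also: plate controls were neutral control wells without compound for no effect and CRF at EC100 for full effect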
V1R ag confirm = confirmation of human vasopressin V1a receptor agonists | shares compounds with V1R ag counter | CHO-V1R cells, Fluo-8 calcium fluorescence, agonist | activation, % at 3 µM | 180 tested, 20% active | AID 434964;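 active = average activation exceeds primary screen hit cutoff, cut at about 21% in these data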;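 also: peak over basal fluorescence ratio during a 100 s FLIPR read; 0% = DMSO only wells and 100% = 3 nM vasopressin wells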
OXTR ag counter = activates oxytocin receptor in V1a agonist counter-screen; shares compounds with V1R ag counter; CHO-OTR cells, Fluo-8 calcium fluorescence; activation, % at 3 µM; 180 tested, 10% active;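 active = mean activation over three repeats above the cutoff from the earlier oxytocin receptor agonist screen, cut at about 20% in these data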;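 also: peak over minimum fluorescence ratio within a 100 second FLIPR read; 0% = DMSO only wells and 100% = oxytocin high control wells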
* hit, by the source's call; / = no result shown. Shown are actives, neighbours in structure and some others; about 0.83% of the full set was active somewhere.

SMILES | TRPN1 ag | TRPML3 agonist | OXTR potentiator | OXTR ag | V1R ag counter | CRFBP-R2 agonist | V1R ag confirm | OXTR ag counter
CN(C)c1ccc2c3c(cccc13)C(=O)N(c1ccccc1)C2=O | 4 | 1 | -17 | 2 | 5 | / | / | /
CCOc1cccc(C2C(C(=O)c3ccc(C)o3)=C(O)C(=O)N2c2nccs2)c1 (configuration not stated) | 4 | 3 | -14 | 2 | 39* | 159* | 4 | 4
S=C(NCc1ccc(Cl)cc1)Nc1ccncc1 | / | / | -16 | 17 | 22* | 1 | 14 | 16
CCCC(=O)Nc1nc(C(=O)OCC)cs1 | 1 | 1 | -3 | 1 | 1 | 10 | / | /
O=C1CCN(Cc2ccccc2)N1 | / | / | -15 | 0 | 1 | 0 | / | /
Cc1ccc(S(=O)(=O)NCC(=O)N/N=C/c2ccc(Cl)cc2)cc1 | -3 | 0 | 8 | -2 | 22* | 1 | -1 | -1
CCC(C)(C)c1ccc(OCCCC[n+]2cccc(C)c2C)c(C(C)(C)CC)c1 | 0 | 0 | -14 | 17 | 31* | 7 | 7 | 3
COc1ccc(CCn2c(C3CCCCC3)nc3c(c(=O)c4ccccc4n3C)c2=O)cc1 | 22* | 12* | -19 | 10 | 28* | 62* | 11 | 15
Cc1ccc(C2(C)NC(=O)N(CC(=O)N(C)CC(=O)Nc3cccc(F)c3)C2=O)cc1 (configuration not stated) | / | / | -2 | 0 | 0 | 1 | / | /
COc1cc2c(cc1OC)C(c1cccc(Br)c1)NC(=O)C2 (configuration not stated) | / | / | / | / | / | -2 | / | /
O=c1ccnc(Nc2ccc([N+](=O)[O-])cc2)[nH]1 | / | / | -3 | 1 | 1 | 0 | / | /
Cc1ccc(OCc2cc(C(=O)NCc3ccc(OC(F)(F)F)cc3)no2)cn1 | / | / | -8 | 19 | 28* | 5 | 14 | 21*
Cc1ccc(S(=O)(=O)N2CCOC23CCN(S(=O)(=O)c2c(C)cc(C)cc2C)CC3)cc1 | / | / | -14 | 1 | 1 | 4 | / | /
CCOc1ccc(NC(=O)C2=NN(c3ccccc3)C(=O)CC2)cc1S(=O)(=O)N1CCCCC1 | / | / | 0 | 0 | 1 | 3 | / | /
Cn1c2ccccc2c(=O)c2c(=O)n(C3CCCCC3)c(-c3cccs3)nc21 | -1 | 0 | -7 | 19 | 21* | 116* | 51* | 33*
COc1ccc(/C=N/OCC(=O)NC(c2ccccc2)c2ccccc2)c(OC)c1 | 0 | -1 | -14 | 7 | 4 | 0 | / | /
CCOC(=O)c1csc(NC(=O)COc2ccc(Cl)cc2Cl)n1 | 1 | 2 | -8 | 10 | 22* | 8 | 5 | 10
S=C(NCc1ccc(Cl)cc1)Nc1ccccc1 | 0 | 0 | -14 | 2 | 7 | 1 | / | /
O=C(NNC(=S)NC(=O)c1ccco1)c1ccc(F)cc1 | 4 | 4 | -12 | 19 | 29* | 9 | 11 | 6
Cc1ccc2c(c1)cc(C(=O)NCc1ccccc1)n2C | / | / | -8 | 0 | 1 | -1 | / | /
COc1ccc(-c2ccc(C3C(C#N)=C(N)Oc4n[nH]c(C)c43)o2)cc1 (configuration not stated) | 4 | 7 | -10 | 5 | 24* | 171* | 6 | 6
CCCN(Cc1nnc(-c2ccccc2Cl)o1)C(=O)c1cc(S(=O)(=O)N2CCOCC2)ccc1F | / | / | 2 | 1 | 1 | 1 | / | /
N=C1/C(=C/c2cccs2)C(=O)N=C2SN=C(SCc3ccccc3)N12 | 0 | 1 | -1 | 1 | -1 | 15 | / | /
CC(c1ccon1)N(C)C(=O)c1ccc2nc(Cc3cccc(Cl)c3)oc2c1 (configuration not stated) | / | / | -21 | 2 | 4 | -1 | / | /
COc1ccc(/C=C(\C#N)c2nc3ccccc3[nH]2)cc1O | / | / | / | / | / | -1 | / | /
SMILES | TRPN1 ag | TRPML3 agonist | OXTR potentiator | OXTR ag | V1R ag counter | CRFBP-R2 agonist | V1R ag confirm | OXTR ag counter
Cc1ccc(/C=C2\SC(N3CCCC3)=NC2=O)cc1 | -1 | -1 | 1 | -2 | 0 | / | / | /
O=C(/C=C/c1ccc(F)cc1)NC(=S)NNC(=O)[C@H]1C[C@@H]1c1ccccc1 | / | / | -7 | 8 | 26* | 15 | 19 | 16
c1ccc(Nc2ccccc2Nc2ccccn2)nc1 | 88* | 68* | -5 | 10 | 49* | 1 | 0 | -1
CCSC1=N/C(=C\C=C2/Oc3ccccc3N2CC)C(=O)S1 | 7 | 5 | -7 | 11 | 23* | 42 | 21* | 13
CCOC(=O)c1c(NC(=O)CSc2nc3ccc(C)cc3[nH]2)sc2c1CC(C)(C)NC2(C)C | / | / | -14 | 15 | 22* | -1 | 2 | 9
Cc1ccc(NC(=O)Nc2c(C)n(C)n(-c3ccccc3)c2=O)cc1 | / | / | -6 | 1 | 21* | -1 | 0 | 0
CC(C)N(C(=O)[C@H]1CC(CC(=O)NC(C)(C)C)C(=O)N2CCc3c([nH]c4ccccc34)[C@]12C)C(C)C (some centres not stated) | / | / | -3 | -2 | -1 | -1 | / | /
COC(=O)C1=NN(C(=O)c2ccc(C)cc2)C(O)(c2ccc(Cl)cc2)C1 (configuration not stated) | 0 | 0 | -6 | 13 | 33* | 86* | 6 | 18
COc1cc(OC)c(OC)cc1/C=C1\Oc2cc(OS(C)(=O)=O)ccc2C1=O | 5 | 3 | -7 | 17 | 21* | 31 | 15 | 17
Cc1ccc(S(=O)(=O)Nc2ccc(C(=O)N3CCN(c4ccccc4O)CC3)cc2)cc1[N+](=O)[O-] | / | / | -13 | 1 | 3 | -2 | / | /
CC(OC(=O)/C(C#N)=C/c1ccc(N(C)C)cc1)C(=O)N(C)Cc1ccccc1 (configuration not stated) | / | / | -17 | 18 | 30* | 63* | 32* | 19
CC(=O)c1ccc2noc(-c3ccccc3)c2c1 | 2 | 1 | -16 | -1 | 0 | 3 | / | /
C=CCn1c(C)c(/C=C/c2cc[n+](C)cc2)c2ccccc21 | / | / | -15 | 7 | 25* | 36 | 6 | 10
CCN(C[C@H]1N[C@@](C)(C(=O)OC)[C@H]2C(=O)N(Cc3ccccc3)C(=O)[C@@H]12)C(=O)C1CCCCC1 | / | / | -2 | 1 | 0 | 1 | / | /
Oc1ccc(C2C=C(c3ccc(F)cc3)Nc3ncnn32)cc1 (configuration not stated) | 1 | 1 | / | / | / | 41 | / | /
Oc1ccc(Br)cc1C=Nc1ccc2c3c(cccc13)CC2 | 8 | 3 | -8 | 12 | 24* | 5 | 0 | -1
CCn1c(=O)c(C(=O)NNC(=O)c2cccc(Cl)c2)c(O)c2ccccc21 | / | / | -11 | 14 | 26* | 2 | 17 | 11
CCn1c(=O)c(C(=O)NNC(=O)c2ccccc2Br)c(O)c2ccccc21 | / | / | -12 | 11 | 47* | 23 | 1 | 1

Bioassay records: PubChem BioAssay, several laboratories
